What was measured:
[1] = molecular target: Adenosine receptors; A1 & A3 (Homo sapiens) (UniProt P30542+P0DMS8); test: Ratio of Ki for human adenosine A1 receptor to Ki for human adenosine A3 receptor
[2] = molecular target: T1, Adenosine receptor A2b (Homo sapiens) (UniProt P29275); test: Antagonist activity human adenosine A2B receptor expressed in CHO cells assessed as inhibition of NECA-mediated [3H]cAMP accumulation at =<5000 nM after 150 mins by scintillation counter; format: functional, cell-based
T1 sequence (whole entry): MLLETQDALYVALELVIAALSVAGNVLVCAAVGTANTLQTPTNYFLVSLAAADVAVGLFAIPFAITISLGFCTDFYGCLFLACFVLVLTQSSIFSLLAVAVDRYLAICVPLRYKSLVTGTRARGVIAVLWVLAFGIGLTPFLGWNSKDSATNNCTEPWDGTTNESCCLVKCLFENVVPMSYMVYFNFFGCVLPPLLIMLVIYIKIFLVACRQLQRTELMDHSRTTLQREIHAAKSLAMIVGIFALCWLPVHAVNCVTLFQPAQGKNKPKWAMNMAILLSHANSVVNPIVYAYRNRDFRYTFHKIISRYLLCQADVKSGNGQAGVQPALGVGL
Method in brief: (§1)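 Intact CHO cells expressing hA2B (1 x 10^6 cells/assay), preincubated 10 min at 37 °C in saline buffer pH 7.4 with 2 IU/mL adenosine deaminase and Ro 20-1724. Antagonism of 100 nM NECA-stimulated cAMP rise. Stopped with cold 6% TCA, ether-extracted. cAMP measured by competition binding with [3H]cAMP and beef adrenal binding protein (4 °C, 150 min), charcoal separation, scintillation counting. IC50 by sigmoid nonlinear regression, mean ± SEM.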

[3] = molecular target: T2, Adenosine receptor A2b (Homo sapiens, UniProt P29275); test: Antagonist activity human adenosine A2B receptor expressed in CHO cells assessed as inhibition of NECA-mediated [3H]cAMP accumulation after 150 mins by scintillation counter; format: functional, cell-based; method in brief: as §1
T2 sequence (P29275 whole entry): T1 sequence (whole entry)

[4] = molecular target: T3, Adenosine receptor A3 (Homo sapiens, UniProt P0DMS8); test: Displacement of [3H]MRE 3008F20 from human adenosine A3 receptor expressed in CHO cells after 120 mins by scintillation spectrometry; format: cell-based
T3 sequence (P0DMS8 whole entry): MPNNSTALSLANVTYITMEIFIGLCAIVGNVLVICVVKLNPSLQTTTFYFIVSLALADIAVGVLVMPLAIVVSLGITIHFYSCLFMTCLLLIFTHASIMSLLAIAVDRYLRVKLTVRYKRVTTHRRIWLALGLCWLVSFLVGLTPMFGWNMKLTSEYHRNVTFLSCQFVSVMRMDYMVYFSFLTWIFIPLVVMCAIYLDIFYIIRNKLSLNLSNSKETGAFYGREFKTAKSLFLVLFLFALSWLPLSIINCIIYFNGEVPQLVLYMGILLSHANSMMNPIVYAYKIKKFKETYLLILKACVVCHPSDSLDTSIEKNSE
Method in brief: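 Membranes from hA3 CHO cells (50 μg protein/assay) in 50 mM Tris HCl, 10 mM MgCl2, 1 mM EDTA pH 7.4, adenosine deaminase-treated. Incubated with 1 nM [3H]MRE 3008F20 and 6-8 ligand concentrations, 120 min at 4 °C. Nonspecific defined with 1 μM MRE 3008F20 (~25% of total). GF/B filtration, three ice-cold washes, scintillation counting. Ki via Cheng-Prusoff; geometric mean, 95% confidence limits, n = 3-6.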

[5] = molecular target: T4, Adenosine receptor A2a (Homo sapiens, UniProt P29274); test: Displacement of [3H]ZM 241385 from human adenosine A2A receptor expressed in CHO cells at <=5000 nM after 60 mins by scintillation spectrometry; format: cell-based
T4 sequence (P29274 whole entry): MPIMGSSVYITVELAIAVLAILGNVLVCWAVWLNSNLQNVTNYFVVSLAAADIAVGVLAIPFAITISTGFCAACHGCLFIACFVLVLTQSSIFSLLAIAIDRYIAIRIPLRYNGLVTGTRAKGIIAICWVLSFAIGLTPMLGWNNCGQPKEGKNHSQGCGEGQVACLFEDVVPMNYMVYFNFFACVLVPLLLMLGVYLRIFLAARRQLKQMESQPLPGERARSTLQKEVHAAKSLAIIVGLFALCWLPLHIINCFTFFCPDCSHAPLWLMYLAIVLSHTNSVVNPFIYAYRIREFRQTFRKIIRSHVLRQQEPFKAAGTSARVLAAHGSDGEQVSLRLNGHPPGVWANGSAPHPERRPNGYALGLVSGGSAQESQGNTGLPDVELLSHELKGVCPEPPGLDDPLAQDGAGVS

[6] = molecular target: T4, Adenosine receptor A2a; test: Displacement of [3H]ZM 241385 from human adenosine A2A receptor expressed in CHO cells after 60 mins by scintillation spectrometry; format: cell-based
[7] = molecular target: T5, Adenosine receptor A1 (Homo sapiens, UniProt P30542); test: Displacement of [3H]DPCPX from human adenosine A1 receptor expressed in CHO cells after 120 mins by scintillation spectrometry; format: cell-based
T5 sequence (P30542 whole entry): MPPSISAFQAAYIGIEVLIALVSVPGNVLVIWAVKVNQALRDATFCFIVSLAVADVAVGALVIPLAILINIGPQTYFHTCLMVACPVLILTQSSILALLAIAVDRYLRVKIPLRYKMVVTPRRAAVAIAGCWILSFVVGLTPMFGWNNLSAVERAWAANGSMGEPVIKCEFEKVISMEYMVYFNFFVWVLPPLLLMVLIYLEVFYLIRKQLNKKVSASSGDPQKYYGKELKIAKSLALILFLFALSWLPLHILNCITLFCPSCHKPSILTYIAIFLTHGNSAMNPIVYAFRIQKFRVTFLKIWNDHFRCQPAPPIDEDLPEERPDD
Method in brief: (§2)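 hA1 CHO membranes (50 μg protein/assay) in 50 mM Tris HCl pH 7.4, pretreated with adenosine deaminase 2 UI/mL for 30 min at 37 °C. Incubated with 1 nM [3H]DPCPX plus 6-8 ligand concentrations for 120 min at 25 °C. Nonspecific binding defined with 1 μM DPCPX. Ki from IC50 by Cheng-Prusoff; geometric means with 95% confidence limits.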

[8] = molecular target: T3, Adenosine receptor A3; test: Antagonist activity human adenosine A3 receptor expressed in CHO cells assessed as blockade of Cl-IB-MECA-mediated inhibition of forskolin-stimulated [3H]cAMP accumulation after 150 mins by scintillation counter; format: functional, cell-based
Method in brief: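 hA3-expressing CHO cells (1 x 10^6 cells/assay), preincubated 10 min at 37 °C in saline buffer pH 7.4 with adenosine deaminase 2 IU/mL and Ro 20-1724. Antagonism of 100 nM Cl-IB-MECA inhibition of cAMP in presence of 1 μM forskolin. Stopped with cold TCA. cAMP by [3H]cAMP competition protein binding (4 °C, 150 min), scintillation counting. IC50 from sigmoid nonlinear regression, mean ± SEM.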

[9] = molecular target: T6, Adenosine receptor A1 (Homo sapiens) (UniProt P30542); test: Displacement of [3H]DPCPX from human adenosine A1 receptor expressed in CHO cells at =<5000 nM after 120 mins by scintillation spectrometry; format: cell-based; method in brief: as §2
T6 sequence (whole entry): T5 sequence (P30542 whole entry)

| SMILES | Ratio Ki [1] | inhibition [2] [%] | IC50 [3] [nM] | Ki [4] [nM] | inhibition [5] [%] | Ki [6] [nM] | Ki [7] [nM] | IC50 [8] [nM] | inhibition [9] [%] |
| --- | --- | --- | --- | --- | --- | --- | --- | --- | --- |
| COc1cc(-c2nc3c([nH]2)C2=N[C@H](C)CN2C(=O)N3Cc2ccccc2)n(C)n1 |  | 19 | > 5000 | 2.38 | 11 | > 5000 | 2550 | 15.9 |  |
| COc1cc(-c2nc3c([nH]2)C2=N[C@@H](C)CN2C(=O)N3Cc2ccccc2)n(C)n1 |  | 22 | > 5000 | 2.52 | 1 | > 5000 | 1730 | 17.5 |  |
| C=CCN1C(=O)N2CC(C)N=C2c2[nH]c(-c3cc(C)nn3C)nc21 (racemic) | 450 | 30 | > 5000 | 4.56 | 7 | > 5000 | 2040 | 34.2 |  |
| C=CCN1C(=O)N2CC(C)N=C2c2[nH]c(-c3cc(OC)no3)nc21 (racemic) | > 1400 | 13 | > 5000 | 3.58 | 11 | > 5000 | > 5000 | 24.2 | 26 |
| C=CCN1C(=O)N2C[C@H](C)N=C2c2[nH]c(-c3cc(C)nn3C)nc21 |  | 12 | > 5000 | 6.03 | 4 | > 5000 | 1960 | 40.9 |  |
| C=CCN1C(=O)N2C[C@@H](CC)N=C2c2[nH]c(-c3cc(OC)nn3C)nc21 |  | 21 | > 5000 | 1.46 | 13 | > 5000 | 2520 | 23.4 |  |
| C=CCN1C(=O)N2CC(CC)N=C2c2[nH]c(-c3cc(C)nn3C)nc21 (racemic) | 170 | 20 | > 5000 | 3.01 | 8 | > 5000 | 515 | 30.3 |  |
| COc1cc(-c2nc3c([nH]2)C2=NC(C)CN2C(=O)N3Cc2ccccc2)n(C)n1 (stereo not given) | 610 | 11 | > 5000 | 3.11 | 1 | > 5000 | 1900 | 27.6 |  |
| C=CCN1C(=O)N2C[C@@H](C)N=C2c2[nH]c(-c3cc(C)nn3C)nc21 |  | 10 | > 5000 | 5.04 | 1 | > 5000 | 2510 | 35.9 |  |
| CC1CN2C(=O)N(Cc3ccccc3)c3nc(-c4cc(OCc5ccccc5)nn4C)[nH]c3C2=N1 (racemic) | 57 | 13 | > 5000 | 44.8 |  | 2010 | 2560 |  |  |
| C=CCN1C(=O)N2CC(CC)N=C2c2[nH]c(-c3cc(OC)no3)nc21 (racemic) |  | 25 | > 5000 | 1.93 |  | 1520 | 3020 | 14.6 |  |
| CCC1CN2C(=O)N(Cc3ccccc3)c3nc(-c4cc(OC)no4)[nH]c3C2=N1 (racemic) |  | 18 | > 5000 | 2.71 | 12 | > 5000 | 485 | 25.3 |  |
| C=CCN1C(=O)N2CC(C)N=C2c2[nH]c(-c3cc(C)n(C)n3)nc21 (racemic) | > 359 | 9 | > 5000 | 13.9 | 1 | > 5000 | > 5000 |  | 13 |
| Cc1cc(-c2nc3c([nH]2)C2=NC(C)CN2C(=O)N3Cc2ccccc2)n(C)n1 (racemic) | > 290 | 8 | > 5000 | 17.2 | 1 | > 5000 | > 5000 |  |  |

Second part, the compound after the results:

| Ratio Ki [1] | inhibition [2] [%] | IC50 [3] [nM] | Ki [4] [nM] | inhibition [5] [%] | Ki [6] [nM] | Ki [7] [nM] | IC50 [8] [nM] | inhibition [9] [%] | SMILES |
| --- | --- | --- | --- | --- | --- | --- | --- | --- | --- |
| 56 | 14 | > 5000 | 21.5 | 5 | > 5000 | 1200 |  |  | C=CCN1C(=O)N2CC(CC)N=C2c2[nH]c(-c3cc(OCc4ccccc4)nn3C)nc21 (racemic) |
| 60 | 20 | > 5000 | 10.3 | 5 | > 5000 | 615 |  |  | CCC1CN2C(=O)N(Cc3ccccc3)c3nc(-c4cc(C)nn4C)[nH]c3C2=N1 (racemic) |
| 105 | 22 | > 5000 | 3.85 | 9 | > 5000 | 405 | 20.4 |  | CCC1CN2C(=O)N(Cc3ccccc3)c3nc(-c4cc(OC)nn4C)[nH]c3C2=N1 (racemic) |
| 42 | 12 | > 5000 | 39.8 |  | 2130 | 1680 |  |  | CCC1CN2C(=O)N(Cc3ccccc3)c3nc(-c4cc(OCc5ccccc5)nn4C)[nH]c3C2=N1 (racemic) |
|  | 10 | > 5000 | 12.6 | 3 | > 5000 | 803 |  |  | CC[C@@H]1CN2C(=O)N(Cc3ccccc3)c3nc(-c4cc(C)nn4C)[nH]c3C2=N1 |
|  | 13 | > 5000 | 13.2 | 4 | > 5000 | 545 |  |  | CC[C@H]1CN2C(=O)N(Cc3ccccc3)c3nc(-c4cc(C)nn4C)[nH]c3C2=N1 |
| 202 | 17 | > 5000 | 24.7 | 25 | > 5000 | > 5000 |  | 47 | C=CCN1C(=O)N2CC(C)N=C2c2[nH]c(-c3cc(OCc4ccccc4)nn3C)nc21 (racemic) |
| 780 | 16 | > 5000 | 1.96 | 1 | > 5000 | 1530 | 12.2 |  | C=CCN1C(=O)N2CC(CC)N=C2c2[nH]c(-c3cc(OC)nn3C)nc21 (racemic) |
|  | 14 | > 5000 | 2.37 | 15 | > 5000 | 1080 | 10.5 |  | C=CCN1C(=O)N2C[C@H](CC)N=C2c2[nH]c(-c3cc(OC)nn3C)nc21 |
